In the library only some 2.7% were active in any assay of this set; here they are far more common.
TPT1 inh = inhibitors of Candida albicans tRNA 2'-phosphotransferase TPT1; recombinant caTPT1, FP RNA substrate dephosphorylation; inhibition, % at 5 µM; 300,000 tested, 0.81% active; AID 1962;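 active means inhibition above the mean of all tested compounds plus 3 SD, set per screening campaign, cut at about 24% in these data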
Rpn11 block = Rpn11 (human) deubiquitinase inhibition; O00487; human 26S proteasome, Ub4-pepOG fluorescence polarization; 20S core pre-blocked with epoxomicin; inhibition, % at 20 µM; 360,000 tested, 0.59% active; AID 588493;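 active means inhibition at 20 µM, scaled to each plate's controls, above about 33%, limit read from the data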
HNF4A DNA FP = change in binding of human HNF4 alpha to DNA; P41235; HNF4a-FITC DNA binding, fluorescence polarization, 1 h; activity change, % at 10 µM; 360,000 tested, 0.3% active; AID 1224865; in the data active means activity change above about 30%, passing the limit was not always enough
CSN deneddyl inh = inhibitors of human CSN-mediated cullin deneddylation. Q92905. Purified CSN, SCF-Nedd8-OG deneddylation, fluorescence polarization. inhibition, % at 12.5 µM. 360,000 tested, 0.38% active. AID 651999;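 active means pattern-corrected inhibition above about 35%, with an unprinted fluorescence ratio check between 0.5 and 1.5, limit read from the data, passing the limit was not always enough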
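assay system = purified human Csn5 enzyme expressed in HEK293T cells | amount = 0.24 nM enzyme | buffer or medium = Tris/NaCl/DTT buffer, pH 7.5 | reagent = 10 nM SCFSkp2-Nedd8OG | compound = one concentration, 12.5 µM, 0.25% DMSO | times = 90 min reaction at room temperature | signal = FP | read-out basis = % inhibition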
PP1 inh = blocks human PP1-alpha phosphatase, a PP5 counter-screen. AID 2235. 320,000 tested, 0.9% active. purified PP1alpha, OMFP fluorescence. inhibition, % at 6.7 µM;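 active means inhibition above the mean inhibition of all tested compounds plus 3 SD, computed separately for each screening campaign, cut at about 15% in these data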
NadD block = blocks S. aureus nicotinate mononucleotide adenylyltransferase; purified NadD enzyme, colorimetric absorbance read-out; inhibition, % at 20 µM; 360,000 tested, 0.78% active; in the data active means inhibition above about 26%
CSN deneddyl val = Csn5 (human) deneddylation inhibition, single-concentration validation. shares compounds with CSN deneddyl inh. Csn5 deneddylation of SCF-Nedd8OG, fluorescence polarization, 90 min. inhibition, % at 16.6 µM. 540 tested, 62% active. AID 720654; in the data active means inhibition above about 50%
MMP2 cntr CSN = counter-screen for CSN deneddylation inhibitors: human MMP-2 inhibition; shares compounds with CSN deneddyl inh; 540 tested, 33% active; inhibition, % at 16.6 µM; AID 720655; recombinant MMP-2, FRET substrate fluorescence, 60 min;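 active means corrected plate-normalized z-score of 5 or more, or -5 or less, or inhibition of 15% or more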
Target sequence (P08253 whole entry, looked up): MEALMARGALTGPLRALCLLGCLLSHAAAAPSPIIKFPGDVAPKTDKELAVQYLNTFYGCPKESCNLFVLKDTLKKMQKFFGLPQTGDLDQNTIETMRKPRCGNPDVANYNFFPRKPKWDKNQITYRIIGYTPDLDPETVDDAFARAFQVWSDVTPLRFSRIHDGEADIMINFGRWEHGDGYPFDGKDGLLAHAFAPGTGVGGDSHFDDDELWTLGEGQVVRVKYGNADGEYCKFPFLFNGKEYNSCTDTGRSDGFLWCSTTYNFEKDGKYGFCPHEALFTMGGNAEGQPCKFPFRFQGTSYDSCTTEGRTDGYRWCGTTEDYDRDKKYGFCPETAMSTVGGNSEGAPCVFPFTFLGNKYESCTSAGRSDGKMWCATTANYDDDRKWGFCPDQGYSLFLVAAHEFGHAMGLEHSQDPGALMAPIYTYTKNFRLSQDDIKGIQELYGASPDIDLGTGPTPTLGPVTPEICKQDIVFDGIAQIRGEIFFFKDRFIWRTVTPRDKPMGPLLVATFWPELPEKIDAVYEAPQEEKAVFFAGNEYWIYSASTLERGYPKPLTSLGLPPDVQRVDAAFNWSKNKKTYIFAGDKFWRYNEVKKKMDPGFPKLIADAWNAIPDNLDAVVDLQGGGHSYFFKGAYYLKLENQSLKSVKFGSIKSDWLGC
Thrombin counter = counter-screen for CSN deneddylation inhibitors: bovine thrombin inhibition. shares compounds with CSN deneddyl inh. bovine thrombin cleavage of Ub4-pepOG, fluorescence polarization. inhibition, % at 16.6 µM. 540 tested, 49% active. AID 720656;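 active means inhibition at or above a set limit, with a fluorescence interference ratio between 0.5 and a set maximum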
Each line names hits and unclear results; the compound was inactive in the other large screens (follow-up assays come after a bar, where shown).

COc1ccc(OC)c(N2C(=O)[C@@H]3C(c4ccccc4Cl)=NO[C@@H]3C2=O)c1	CSN deneddyl inh 40 | CSN deneddyl val 69 | MMP2 cntr CSN inactive | Thrombin counter inactive
CC(=O)NN1C(=O)/C(=C/c2ccc(Br)o2)SC1=S	HNF4A DNA FP 60, CSN deneddyl inh 51 | CSN deneddyl val 96 | MMP2 cntr CSN 19 | Thrombin counter 34
Cc1ccc(-c2csc(NC(=O)/C=C/c3ccco3)c2C(=O)O)cc1	CSN deneddyl inh 42 | CSN deneddyl val 67 | MMP2 cntr CSN inactive | Thrombin counter inactive
Cc1cc(C(=O)O)ccc1-n1c(C)cc(/C=C(/C#N)C(=O)Nc2ccccc2)c1C	none
COc1cccc(NC(=O)CCC(=O)Nc2cccc(OC)c2)c1	none
CCCCCOc1ccc(C(=O)CCC(=O)NNC(=O)c2ccncc2)cc1	none (no result: TPT1 inh, PP1 inh)
CCOc1ccc(NC(=O)c2ccc(N)cc2)cc1	none
C[C@@H]1CN([C@@H](C)CO)C(=O)c2cc(NC(=O)c3ccccc3)ccc2O[C@@H](C)CCCCO[C@@H]1CN(C)S(=O)(=O)c1ccc(F)cc1	none (no result: TPT1 inh, PP1 inh)
O=C(O)CCCN1C(=O)/C(=C\c2ccco2)SC1=S	CSN deneddyl inh 42 (no result: TPT1 inh, PP1 inh) | CSN deneddyl val 94 | MMP2 cntr CSN 30 | Thrombin counter inactive
COc1cc(-c2nnc(SCc3cc(=O)oc4cc(O)c(O)cc34)o2)cc(OC)c1OC	CSN deneddyl inh 47 | MMP2 cntr CSN 32 | Thrombin counter 34
Cc1c(Br)c(=O)oc2c(Br)c(O)c(O)cc12	CSN deneddyl inh 40 | MMP2 cntr CSN inactive | Thrombin counter 29
Cc1ccc(NC(=O)CN2C(=O)S/C(=C/c3ccc(-c4cc(C(=O)O)ccc4C)o3)C2=O)cc1C	CSN deneddyl inh 64, NadD block 50 | CSN deneddyl val 76 | MMP2 cntr CSN 18 | Thrombin counter inactive
C[C@H](O)[C@@H]1C(=O)N2CCc3ccc(N4CCN(C)CC4)cc3[C@@H]2C[C@@H]1N(C)C(=O)c1ccco1	none (no result: TPT1 inh, PP1 inh)
O=C(O)c1cc(-c2ccc(/C=C3\NC(=O)N(c4ccc(Cl)cc4)C3=O)o2)ccc1Cl	CSN deneddyl inh 40 | CSN deneddyl val inactive | MMP2 cntr CSN 18 | Thrombin counter inactive
O=c1cc2c(n[nH]1)-c1ccccc1CC2	none
O=C(CCN1C(=O)/C(=C/c2ccco2)SC1=S)Nc1ccc(O)cc1C(=O)O	CSN deneddyl inh 43 (no result: TPT1 inh, PP1 inh) | CSN deneddyl val 77 | MMP2 cntr CSN inactive | Thrombin counter inactive
Cc1ccc(S(=O)c2ccc([N+](=O)[O-])c3nonc23)cc1 (centres undefined)	CSN deneddyl inh 42 (no result: TPT1 inh, PP1 inh) | CSN deneddyl val 83 | MMP2 cntr CSN -50 | Thrombin counter inactive
CCOC(=O)C1=C(C)N=c2s/c(=C\c3cc(OC)c(OC)c(OC)c3)c(=O)n2C1/C=C/c1ccccc1 (centres undefined)	none
COc1cccc(/C=N/NC(=O)CSc2ccccc2C)c1O	CSN deneddyl inh 100 | CSN deneddyl val 112 | MMP2 cntr CSN inactive | Thrombin counter inactive
O=C1C(=O)c2c(ccc3ccccc23)-c2ccccc21	CSN deneddyl inh 40 (no result: TPT1 inh, PP1 inh) | CSN deneddyl val 84 | MMP2 cntr CSN inactive | Thrombin counter inactive
N=C1/C(=C/c2ccc(OCc3ccccc3)cc2)C(=O)N=C2SC(CC(=O)N3CCOCC3)=NN12	none
Cc1cc(C)c2c(n1)SCC(=O)N2CC(=O)Nc1c(C)cccc1C	none
O=C(O)c1nn(Cc2csc(-c3ccccc3)n2)c(=O)c2ccccc12	none
O=C(O)CN1C(=O)/C(=C/c2ccc(SCc3ccccc3)o2)SC1=S	CSN deneddyl inh 87 (not shown: TPT1 inh, Rpn11 block, PP1 inh) | CSN deneddyl val 88 | MMP2 cntr CSN inactive | Thrombin counter 96
Cc1nc(N2CCN(S(=O)(=O)c3ccccc3C#N)CC2)c2c(-c3ccccc3)csc2n1	none (no result: TPT1 inh)
Cc1nnsc1C(=O)N/N=C/c1ccc2ccccc2c1O	TPT1 inh 110, HNF4A DNA FP 67, CSN deneddyl inh 68 (not shown: Rpn11 block) | CSN deneddyl val inactive | MMP2 cntr CSN -34 | Thrombin counter 77

Screens as filed in PubChem BioAssay.
